STAT1 activator: STAT1 signaling activators, primary screen, cell-based, HTS, luciferase reporter; NIH 3T3 STAT1-luciferase reporter, IFN-gamma, luminescence; 100% = IFN-gamma alone, no compound; activation (% of control), % at 5.5 µM; hit rate 2.6% among 200,000;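 active means activation above the screen-wide mean activation plus 3 SD, cut at about 130% in these data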
FLuc act counter: FLuc activators, initial screening, artefact control for FLuc-dependent activation tests, biochemical, ATPlite luminescence; ATPlite luciferase biochemical, 10 min; 0 = ATP-free wells, 1 = DMSO control; activation factor at 10 µM; 200,000 tested, under 10 active;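 active means luciferase activation factor, scaled between plate controls, of at least 2 with compound at 10 µM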
Target sequence (P08659 whole entry, looked up): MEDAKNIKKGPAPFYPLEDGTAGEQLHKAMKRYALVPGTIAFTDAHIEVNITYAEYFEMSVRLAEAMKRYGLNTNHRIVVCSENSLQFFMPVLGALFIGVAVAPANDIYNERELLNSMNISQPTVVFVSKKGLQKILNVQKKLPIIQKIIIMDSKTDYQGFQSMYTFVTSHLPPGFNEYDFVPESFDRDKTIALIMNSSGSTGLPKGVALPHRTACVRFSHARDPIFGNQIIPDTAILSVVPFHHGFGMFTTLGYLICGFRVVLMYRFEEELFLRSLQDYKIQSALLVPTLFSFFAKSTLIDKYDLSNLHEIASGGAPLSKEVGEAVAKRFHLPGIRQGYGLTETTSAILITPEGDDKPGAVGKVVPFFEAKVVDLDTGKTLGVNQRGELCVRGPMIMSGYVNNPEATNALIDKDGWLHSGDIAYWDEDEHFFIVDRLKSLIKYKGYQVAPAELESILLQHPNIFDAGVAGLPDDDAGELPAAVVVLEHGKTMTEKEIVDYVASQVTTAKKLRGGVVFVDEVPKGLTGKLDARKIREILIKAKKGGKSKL
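Assay system – cell-free luciferase reagent · Medium – PBS-based ATP solution · Dosing – test compounds dosed from 2 mM stocks in 100% DMSO · Timing – 10 min, room temperature · Technique – light output (luminescence) · Measure – luminescence gain marking luciferase activators · Controls – No-ATP low control, compound-free enzyme-plus-ATP high control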
APP 5'UTR act: activators of APP 5'UTR luciferase reporter, primary screen, SH-SY5Y cells; activation, % at 2 µM; hit rate 1% among 190,000; SH-SY5Y APP 5'UTR luciferase reporter, luminescence; zero percent = DMSO vehicle wells;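 active means activation above a set limit, based on mean plus 3 SD of controls, cut at about 140% in these data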
FLuc inh counter: firefly luciferase enzyme inhibitors, primary screen, artefact control for luciferase-based inhibitor screens, biochemical, luminescence, ATPLite | inhibition, % at 10 µM | AID 1006, 2008 | Luciferin 4-monooxygenase (Photinus pyralis), P08659 | 10 min | hit rate 1.5% among 200,000;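 active means inhibition above about 50% when tested at 10 µM, limit read from the data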
NF-kB expr up: activators of NF-kB expression in neurons, primary screen, cell-based, HTS. human neuronal cells, NF-kB reporter expression; hits give high values. fold change at 12.5 µM. hit rate 1.6% among 190,000; in the data active means fold change above about 3.3
Of the large screens only hits and unclear results are named; the others gave an inactive call. A selection: hits, their analogues and other compounds. The true share with any hit is near 4.1%.

COC(=O)C1C(=O)/C(=C/N(C)C)C(=O)CC1(C)C (stereo not drawn)	NF-kB expr up 6.15
COc1cccc(C=Nc2ccc3c(c2)OCCO3)c1O	FLuc inh counter 96
O=c1[nH]c2ccccc2nc1/C=C/c1ccc(O)cc1	STAT1 activator 138, FLuc inh counter 54
COc1ccc(OC)c2c(C)cc(NCCN3CCOCC3)nc12	none
COCCOC(=O)c1[nH]c2c(c1C)C(=O)CC(c1ccccc1)C2 (stereo not drawn)	NF-kB expr up 3.8
COc1ccc(N(CC(=O)NCc2cccs2)S(=O)(=O)c2c(C)n[nH]c2C)cc1	none
Cc1ccc(SCC(=O)NC(=O)Nc2ccc3c(c2)OCCO3)c(C)c1	none
CCOC(=O)c1c(-c2ccccc2)nc2ccc(C)cn12	STAT1 activator 138
CCOC(=O)c1sc(NC(=O)c2ccco2)nc1C	none (no result: STAT1 activator, APP 5'UTR act)
O=c1[nH]c2ccccc2nc1/C=C(\O)c1cccs1	STAT1 activator 146
COc1cc(/C=N/NC(=O)c2ccc(O)cc2)ccc1Oc1ccc([N+](=O)[O-])cn1	none
O=C(NC(=S)Nc1ccc(N2CCCCC2)cc1)c1cccs1	STAT1 activator 148.3, APP 5'UTR act 136.2
CC(=O)Oc1oc(-c2ccccc2)nc1C=Nc1ccccc1	none
O=C(O)c1ccc(NC(=O)c2cn(-c3ccccc3)nc2-c2ccccc2)cc1	STAT1 activator 146
O=C(OCC(=O)N1CCc2ccccc2C1)c1cccc([N+](=O)[O-])c1	none
O=C(c1ccco1)N1CCN(c2ncnc3c(-c4ccccc4)nsc23)CC1	STAT1 activator 129.1
COc1ccc(-n2ncc(Cl)c(Cl)c2=O)cc1	none
CCN1CCN(c2ccc(NC(=O)c3ccc(C#N)cc3F)cc2Cl)CC1	none
COc1cc2c(cc1OC)N1C(=O)CC(OCC(=O)O)C3C4CC5(CCN5C(=O)C4=O)C2C31 (stereo not drawn)	none
Cc1cc(C(=O)COC(=O)c2ccc[nH]c2=O)c(C)n1-c1ccc(F)cc1	FLuc inh counter 79.1
O=C(Nc1ccccn1)c1cc(-c2cccc(Cl)c2)nc2ccccc12	none
CCNc1nc(CSc2ccccc2)nc2sc(C)c(C)c12	none
Cc1ccc(S(=O)(=O)N(C)c2ccc(C(=O)N3CCN(Cc4ccc5c(c4)OCO5)CC3)cc2)cc1	none
Cn1ccnc1SCC(=O)Nc1nc2ccccc2s1	STAT1 activator 134
O=C(NC12CC3CC(CC(C3)C1)C2)c1ccc(COc2ccc(Cl)cc2[N+](=O)[O-])o1	none
Cc1ccc(C)c(NC(=O)c2ccccn2)c1	none
Fc1ccccc1-c1nc2ccccc2[nH]1	STAT1 activator 134, FLuc inh counter 55
Cc1c(C(=O)Nc2nnc(C(F)(F)F)s2)oc2ccccc12	none (no result: STAT1 activator, APP 5'UTR act)
C=CCn1c(C)cc(C(=O)COC(=O)[C@@H](NC(=O)c2ccccc2Cl)C(C)C)c1C	FLuc inh counter 96.5
Cc1ccc(NC(=O)c2ccc(F)cc2)nc1	STAT1 activator 132.0
CCC(C)c1ccc(O)c(NC(=O)c2cccnc2)c1 (stereo not drawn)	none
COc1ccc2[nH]c3c(=O)n(CCCCC(=O)NCCC(C)C)c(=S)[nH]c3c2c1	none
CC(=O)c1ccc(NC(=O)Nc2cccc(Cl)c2)cc1	NF-kB expr up 3.6
COc1ccc(OC)c(/C=N/N(C)c2ccccc2)c1	STAT1 activator 137
Cc1ccc(-c2nnc(Cc3ccc([N+](=O)[O-])cc3)o2)cc1	APP 5'UTR act 147
CCCCOc1[nH]c2nc(-c3ccco3)n(Cc3ccco3)c(=N)c2c1C#N	none (no result: APP 5'UTR act)
N[C@@H](CO)c1nnc([C@H](CC(=O)O)NC(=O)C2CCNCC2)o1	none
COc1ccc(-c2cc3nc(-c4ccccc4)cc(N4CCC(O)CC4)n3n2)cc1	none
CC1CCc2c(sc(NC(=O)COC(=O)C3CCCO3)c2C#N)C1 (stereo not drawn)	none
Clc1ccc(SCc2cc(-c3ccccc3)no2)cc1	none
O=C1C2C3CCC(C3)C2C(=O)N1c1ccc(OS(=O)(=O)c2ccccc2)cc1 (stereo not drawn)	STAT1 activator 137.1
COc1ccc(CNC(=O)c2ccc3nccnc3c2)cc1	none
Cc1ccc(C(=O)Oc2ccc(N3C(=O)CCC3=O)c(C)c2)cc1	FLuc inh counter 54
COC(=O)c1ccc(NC(=S)Nc2ccccc2)cc1	none
CSc1nc2ccc3nc(NC(=O)c4ccc(C)cc4)sc3c2s1	none
COc1ccc2nc(-c3cccc(N)c3)[nH]c2c1	FLuc inh counter 87
CN(C)c1ccc(N=Nc2ccccc2C(=O)OCC(=O)N2CCCC2)cc1	FLuc inh counter 70
NC(=O)/C(=C/c1ccc2c(c1)OCO2)NC(=O)c1ccco1	none
Cc1cc(C)nc(NC(=O)/C=C/c2ccc3c(c2)OCO3)c1	STAT1 activator 135.3, FLuc inh counter 70.9, NF-kB expr up 3.31
COc1ccc(O[C@H]2C=C[C@@H](c3ccccc3)O[C@@H]2COC(=O)CC/C(C)=N/OC[C@@H](O)[C@H]2O[C@@H]3OC(C)(C)O[C@@H]3[C@H]2O)cc1	none
CC(C)(C)c1ccc(-c2noc(CCC(=O)N3CCOCC3)n2)cc1	FLuc inh counter 83
CSc1nc2ccc(NC(=O)C3CCCO3)cc2s1 (stereo not drawn)	STAT1 activator 132
O=c1[nH]c(CSc2ccccn2)nc2ccccc12	STAT1 activator 134.9
C/C(=N\OC(=O)NC(C)C)c1sc(-c2ccc(Cl)cc2)nc1C	NF-kB expr up 5.79
O=C(NC(=S)Nc1ccc(N2CCOCC2)c(Cl)c1)c1cccs1	none
CCc1ccccc1NC(=O)c1ccc([N+](=O)[O-])s1	none
Clc1ccc2[nH]c(-c3ccccc3)cc2c1	STAT1 activator 138.0, NF-kB expr up 3.93
CC(C)(C)NC(=S)NNC(=O)c1ccc2ncccc2c1	STAT1 activator 136.1
Nc1cc(C(F)(F)F)ccc1Nc1ccccc1	none
CCN(CC)S(=O)(=O)c1cccc(C(=O)NC(Cc2c[nH]c3ccccc23)c2nnc3n2CCC3)c1 (stereo not drawn)	none
CCC(=O)Nc1cccc(C(=O)/C=C/c2ccc(F)cc2)c1	NF-kB expr up 3.8
O=C(NCCC1=CCCCC1)c1ccc(CN2CCOCC2)cc1	STAT1 activator 134
CNC(=O)CCc1nc(-c2ccc(C(C)(C)C)cc2)no1	FLuc inh counter 58
Cc1cc(Nc2nn(C)c(N)c2C#N)ccc1F	none
Brc1ccc(-c2nnc3n2-c2ccccc2CC3)cc1	none
O=C(NC1CCCC1)c1cc2c(ccc3ccccc32)o1	STAT1 activator 137, NF-kB expr up 3.4
Cc1ccc(OC(=O)c2ccc(S(=O)(=O)N(C)C)cc2)c(-n2nc3ccccc3n2)c1	NF-kB expr up 4.5
O=C(Cc1ccccc1Cl)Nc1cccnc1	none
CCCCNC(=S)Nc1cc([N+](=O)[O-])ccc1C	none
Cc1cccc(NC(=O)C(=O)NCCCc2ccccc2)c1	none

Compound activity (PubChem)
